28 compounds from ChEMBL document CHEMBL4396947, “Synthesis and characterization of novel isoform-selective IP6K1 inhibitors” (Bioorg Med Chem Lett, 2019) can be followed below.

In series [1] the target is T1, Inositol hexakisphosphate kinase 1 (Homo sapiens, UniProt Q92551). As to the kind of experiment: Binding affinity to IP6K1 (unknown origin) assessed as change in melting temperature by SYPRO orange dye-based assay. In outline: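 Thermal shift format. Purified IP6K1 heated across a temperature gradient with the ligand at several concentrations. Binding read as the rise in protein melting temperature, including the maximal Tm shift (TmMax).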
Target sequence in this assay (Q92551 whole entry, looked up): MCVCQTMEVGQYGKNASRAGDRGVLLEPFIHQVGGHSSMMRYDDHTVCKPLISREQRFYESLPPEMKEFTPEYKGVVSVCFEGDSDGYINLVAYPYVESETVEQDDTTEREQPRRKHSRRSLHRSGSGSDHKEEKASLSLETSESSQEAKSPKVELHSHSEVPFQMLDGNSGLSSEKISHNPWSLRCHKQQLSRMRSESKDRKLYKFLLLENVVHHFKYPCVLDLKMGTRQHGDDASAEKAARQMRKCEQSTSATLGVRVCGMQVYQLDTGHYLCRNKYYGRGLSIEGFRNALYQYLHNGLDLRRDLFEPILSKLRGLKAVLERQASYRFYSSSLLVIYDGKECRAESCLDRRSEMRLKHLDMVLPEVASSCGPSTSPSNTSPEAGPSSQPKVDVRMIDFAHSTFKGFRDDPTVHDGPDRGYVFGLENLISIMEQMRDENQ

The target in series [2] is T1, Inositol hexakisphosphate kinase 1. Kind of series: Inhibition of IP6K1 (unknown origin) incubated for 30 mins using IP6 as substrate in presence of ATP by ADP-Glo reagent based luminescence assay. The conditions noted are these: read-out: pIC50 (converted). In short, it runs like this:
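Luminescent ADP-Glo Max format adapted for IP6K, with purified enzyme and ATP at 1 mM, which is consumed as the kinase reaction proceeds. IC50 taken from the resulting inhibition data.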
Target sequence in this assay (Q92551 whole entry): as the sequence (Q92551 whole entry, looked up) above

For series [3] the target is unchanged. As to the kind of experiment: Binding affinity to IP6K1 (unknown origin) assessed as change in melting temperature at 11.1 uM by SYPRO orange dye based assay.
Target sequence in this assay (Q92551 whole entry, looked up): as above
Series [4] can be described thus: Half life in human microsomes at 1 uM incubated for 5 to 60 mins in presence of NADPH by LC-MS/MS analysis. Format: ADME, Microsome.
The nature of series [5]: Solubility of compound in 2% DMSO by LC-MS/MS analysis. Format: physicochemical.
Series [6] can be described thus: Half life in mouse microsomes at 1 uM incubated for 5 to 60 mins in presence of NADPH by LC-MS/MS analysis.

Broadly, the ΔTm is the change in melting temperature against a reference sample. For `COCCNc1nc(NCCc2c[nH]c3cc(OC)ccc23)nc2[nH]cnc12`, the thermal shift (ΔTm) worked out at 4.7 °C in series [1] and 3.6 °C in series [3]. Moreover, the IC50 in series [2] was 2.75 µM. Consider `COCCNc1nc(NCCc2c[nH]c3ccc(OC)cc23)nc2[nH]cnc12`, for which, in series [2], the IC50 is 138 µM.

As for `COCCNc1nc(NCc2cccc(C(F)(F)F)c2)nc2[nH]cnc12`, in series [2], the IC50 was 117 µM. On the same count and under the same terms, as for `COCCN(C)c1nc(NCCc2c[nH]c3ccccc23)nc2c1ncn2C`, the figure is greater than 200 µM; as for `FC(F)(F)c1cccc(CNc2nc(NCCc3ccccc3)c3nc[nH]c3n2)c1`, greater than 200 µM; as for `COCCNc1nc(NCCCc2c[nH]c3ccccc23)nc2[nH]cnc12`, 69.2 µM.

For the compound `COCCNc1nc(NCCc2c(C)[nH]c3ccccc23)nc2[nH]cnc12`, in series [2], the IC50 is 1.95 µM. Turning to `COCCNc1nc(NCCc2c[nH]c3ccccc23)nc2[nH]cnc12`, the ΔTm in series [1] stood at 4.3 °C; in series [3], 2.4 °C. In addition, the IC50 in series [2] is 8.32 µM.

With `COCCNc1nc(NCCc2c[nH]c3ccccc23)nc2c1ncn2C`, the IC50 in series [2] was greater than 200 µM. In the case of `FC(F)(F)c1cccc(CNc2nc(NCc3ccccc3)c3nc[nH]c3n2)c1`, the IC50 in series [2] is greater than 200 µM. For `COCCNc1nc(NCCc2c[nH]c3ccc(O)cc23)nc2[nH]cnc12`, the IC50 in series [2] is 31.6 µM.

For the compound `O=c1ccc(CNc2nc(NCCc3c[nH]c4ccccc34)nc3[nH]cnc23)c[nH]1`, the IC50 in series [2] is 1.74 µM. Same read-out and setting: to `COCCNc1nc(NCCc2ccccc2OC)nc2[nH]cnc12` belongs 11.2 µM; to `COCCNc1nc(NCCc2c[nH]c3ccccc23)nc2cc[nH]c12`, greater than 200 µM. Regarding `COCCNc1nc(NCCc2c[nH]cn2)nc2[nH]cnc12`, in series [2], the IC50 is greater than 200 µM.

Take `COCCNc1nc(NCCc2cn(C)c3ccccc23)nc2nc[nH]c12`: the IC50 in series [2] is 31.6 µM.

In the case of `N#Cc1ccc(CNc2nc(NCCc3c[nH]c4ccccc34)nc3[nH]cnc23)cc1`, in series [2], the IC50 is 46.8 µM.

For the compound `COCCNc1nc(NCCc2c[nH]c3ccccc23)nc2[nH]ccc12`, the IC50 in series [2] is greater than 200 µM. On the same count and under the same terms, to `COCCNc1nc(NCCc2ccc(F)cc2)nc2[nH]cnc12` belongs 89.1 µM; to `COCCNc1nc(NCCc2c[nH]c3ccc(Cl)cc23)nc2[nH]cnc12`, 26.9 µM; to `COCCNc1nc(NCCc2ccccc2)nc2[nH]cnc12`, 79.4 µM. Still for that read-out and setting: as for `O=c1cc(CNc2nc(NCCc3c[nH]c4ccccc34)nc3[nH]cnc23)cc[nH]1`, the figure is 10 µM. The same measure, in the same setting: as for `c1ccc2c(CCNc3nc(NCc4ccc5nonc5c4)c4nc[nH]c4n3)c[nH]c2c1`, the figure is 151 µM; as for `COCCNc1nc(N(C)CCc2c[nH]c3ccccc23)nc2nc[nH]c12`, greater than 200 µM.

On to `COCCNc1nc(NCCc2cccc3ccccc23)nc2[nH]cnc12`, for which the IC50 in series [2] is 93.3 µM. On the same count and under the same terms, to `COCCNc1nc(NCCc2c[nH]c3ccc(C)cc23)nc2[nH]cnc12` belongs 123 µM. As usually defined, the half-life is how long it takes for the measured level to halve. With `O=[N+]([O-])c1ccc(CNc2nc(NCc3cccc(C(F)(F)F)c3)nc3[nH]cnc23)cc1`, the half-life at 1 µM in series [4] amounted to 32 min; in series [6], 9 min. The solubility result in series [5] was “Insoluble”. The values for the ΔTm in series [1] and in series [3] were 3.3 °C and 1.8 °C, respectively. The IC50 in series [2] is greater than 200 µM. Turning to `Cc1[nH]c2ccccc2c1CCNc1nc(NCc2ccc(=O)[nH]c2)c2nc[nH]c2n1`, the IC50 in series [2] is 3.02 µM.
